# Source: PubChem (Sanford-Burnham Center for Chemical Genomics)
# Apaf1 activ – activators of human Apaf-1 apoptosome; Apaf-1 apoptosome caspase-3 activation, DEVD-Rh110 fluorescence; active compounds read low; activity change, negative = activation, % at 20 µM; 330,000 compounds, 0.31% hits;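 active means activity change at or below -40% at 20 µM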
#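 Assay system – biochemical Apaf-1 apoptosome reconstitution · Medium – 20 mM HEPES buffer, pH 7.5, containing CHAPS and BSA · Incubation – 30 min preincubation, 50 min reaction, room temperature · Measured by – Caspase-3-released Rh110 fluorescence, 540 nm emission, 480 nm excitation · Read-out – Caspase-3 cleavage activity downstream of Apaf-1 activation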
# Rh110 interf act – counter-screen for Apaf-1 activators: fluorescence interference. shares compounds with Apaf1 activ. Rh110 fluorescence interference, quenched caspase reaction, Ex480/Em540. fluorescence interference (activity change), % at 20 µM, hits read low. 980 tested, under 10 active. AID 504616;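 active means mean activity change at or below -40% when tested at 20 µM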
# Apaf-1 act conf – Apaf-1 (human) activation, single-dose confirmed | shares compounds with Apaf1 activ | reconstituted apoptosome caspase-3 activity, DEVD-Rh110 fluorescence; active compounds read low | activity change, negative = activation, % at 20 µM | 980 compounds, 5% hits | AID 504617;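 active means mean activity change at or below -40%, meaning activation of 40% or more, at 20 µM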
# Apaf1 act interf – counter-screen for Apaf-1 activators: fluorescence interference, dose response. 55 tested, under 10 active. fluorescence interference counterscreen, Apaf-1 activator assay. shares compounds with Apaf1 activ. EC50, µM; call rule not given here
# * marks the source's active call; other numbers are inactive results; · = no result shown; + = active, no number. Not all results are given here.
SMILES,Apaf1 activ,Rh110 interf act,Apaf-1 act conf,others
CCN(CC)C1=CC2=CC(=C(C#N)C#N)CCC2CC1 (centres undefined),-141*,+,-77*,
CC(=O)c1ccc(NC(=O)CSc2cn[nH]n2)cc1,-294*,-4,11,
CN(CCO)C(=O)c1c(NC(=O)c2ccccc2)sc2c1CCCC2,-362*,12,18,
Cc1cnc(NC(=O)C2=C(O)c3ccccc3S(=O)(=O)N2C)s1,-2,·,·,
O=C1c2ccccc2C(=O)c2c1oc(C(F)(F)F)c2C(=O)c1ccccc1,79,·,·,
N#C[C@@H]1[C@@H]2C(=O)N(c3ccc4c(c3)OCCO4)C(=O)[C@@H]2C2c3ccccc3C=CN21 (some centres undefined),78,·,·,
COc1ccc(C(=O)N(Cc2ccccc2)c2cccc(C)c2)cc1S(=O)(=O)N1CCOCC1,45,·,·,
COC(=O)C(CCCCNC(=O)c1ccc([N+](=O)[O-])cc1)NC(=O)c1ccc([N+](=O)[O-])cc1 (centres undefined),-48*,8,13,
CC(C)CC(=O)NC(=S)Nc1ccccc1F,-80*,-7,11,
CC(C)Oc1ccc(C2NC(=O)c3ccccc3O2)cc1 (centres undefined),-98*,1,3,
Cc1ccc(CN2C(=O)CCC2C(=O)NCC2CCCO2)cc1 (centres undefined),-88*,4,3,
CCCCCCCCCCCCCCCC[n+]1cccc(C(=O)N(CC)CC)c1,74,·,·,
COc1cc(-c2nc(C(=O)NC3CCN(Cc4ccccc4)CC3)cc3c2[nH]c2ccccc23)cc(OC)c1OC,41,·,·,
CC1CCCCC1NS(=O)(=O)c1ccc(S(=O)(=O)N2CCN(CCC#N)CC2)cc1 (centres undefined),-65*,1,9,
CCCCn1c(NC(=O)c2ccccc2Cl)c(C#N)c2nc3ccccc3nc21,93,·,·,
COC(=O)c1c(NC(=O)COc2ccc(Cl)cc2)sc2c1CC(C)(C)NC2(C)C,61,·,·,
COCCNC(=O)c1onc(CSc2ccccc2)c1C(=O)O,-44*,-7,10,
CCC1=NNc2cccc3c(OC)ccc1c23,52,·,·,
COC(=O)c1ccccc1N/C=C1\CCc2c(c(C)nn2-c2ccccn2)C1=O,69,·,·,
COc1ccc(C(=O)N2CCCCCC2)cc1OC1CCN(C(C)C)CC1,-68*,-1,-2,
NCCc1cnc[nH]1,3,·,·,
Cc1ccc(S(=O)(=O)c2nc(S(C)(=O)=O)sc2N(C)C)cc1,-90*,-9,-23,
CN(Cc1nccs1)C(=O)CC1C(=O)NCCN1Cc1ccc(-c2ccccc2)cc1 (centres undefined),-330*,6,15,
C/C(=N/NC(=O)Cc1cc(=O)[nH][nH]1)c1ccc([N+](=O)[O-])cc1,55,·,·,
Nc1nc2ccc(OC(F)(F)F)cc2s1,-1,·,·,
SMILES,Apaf1 activ,Rh110 interf act,Apaf-1 act conf,others
COc1cccc(CN(C)C(=O)c2cc(S(=O)(=O)N3CCCCCC3)ccc2OC)c1,51,·,·,
CC1=CC(=Nc2c(C)n(C)n(-c3ccccc3)c2=O)C=CC1=O,43,·,·,
Cc1ccc(-c2nn3c(-c4ccco4)nnc3c3ccccc23)cc1S(=O)(=O)NCC1CCCO1 (centres undefined),66,·,·,
CCOc1ccc(C(=O)Nc2sc3c(c2C(=O)OC)CC(C)(C)NC3(C)C)cc1,41,·,·,
CCc1ccc(S(=O)(=O)/N=C2\C=C(Nc3cccc(C(=O)O)c3)C(=O)c3ccccc32)cc1,91,·,·,
O=C(NCC(c1ccco1)N1CCN(c2ccc(F)cc2)CC1)c1ccc2c(c1)OCO2 (centres undefined),-155*,-2,16,
COc1ccc(CN(CCN(C)C)c2ccccn2)cc1,3,·,·,
O=C(CCCCCn1c(=O)[nH]c2ccsc2c1=O)N1CCN(C2CCCCC2)CC1,-387*,0,2,
O=C(N/N=C/c1ccc(-c2ccccc2[N+](=O)[O-])o1)[C@H]1C[C@@H]1c1ccccc1,68,·,·,
Cc1ccc(C(=O)NC2CCN(C(=O)Nc3ccccc3)CC2)cc1,-50*,5,6,
COc1ccc(Br)cc1CNc1ccc(O)cc1,95,·,·,
CCOc1ccc(-c2cc(C(=O)NCCCn3ccnc3)c3cc(Br)ccc3n2)cc1,42,·,·,
Cc1ccc(-n2nc3ccc(NC(=O)C(C)C)cc3n2)cc1,-152*,5,7,
CCOc1ccc2nc3cc(NCc4ccc(OC)cc4)ccc3c(N)c2c1,96,·,·,
CC1CC(=O)c2c(cc3c(-c4c(O)cc(O)c5c(O)c6c(cc45)OC(C)CC6=O)c(O)cc(O)c3c2O)O1 (centres undefined),62,·,·,
CN(C)CCCNC(=O)CC1C[C@H](C(=O)N2CCCCC2)[C@@]2(CCc3ccccc3)c3[nH]c4ccccc4c3CCN2C1=O (some centres undefined),46,·,·,
CC(=O)c1ccc(-n2ccc(=O)cc2)cc1,-494*,11,11,
COc1ccc(-c2sc3cc4c(cc3c2C#CC2(N)CCCCC2)OCO4)cc1,72,·,·,
CCCCC(CC)CN=C(N)NC(N)=NCCCCCCN=C(N)NC(N)=NCC(CC)CCCC (centres undefined),94,·,·,
COCCNC(=O)CN1C(=O)NC2(CCOc3ccccc32)C1=O (centres undefined),46,·,·,
CCC(OCC(O)CN1CCCCC1)c1ccccc1 (centres undefined),-516*,0,12,
COc1ccc(Cn2c(N)c(C#N)c3nc4ccccc4nc32)cc1OC,86,·,·,
CC(OC(=O)c1cc(O)c2ccccc2c1O)C(=O)Nc1ccc(C(N)=O)cc1 (centres undefined),49,·,·,
O=C(N/N=C/c1[nH]c2ccccc2c1Cl)c1cccc(Br)c1,-72*,12,11,
CN(C)CCCNC(=O)C(=O)NCC1OCCN1S(=O)(=O)c1cccs1 (centres undefined),64,·,·,
SMILES,Apaf1 activ,Rh110 interf act,Apaf-1 act conf,others
CCC(C)n1c(NC(=O)c2ccccc2)c(C#N)c2nc3ccccc3nc21 (centres undefined),93,·,·,
CC(C)(C)NC[C@H](O)COc1nsnc1N1CCOCC1,-3,·,·,
Cc1ccc(N=Nc2c(N)[nH]n3c(=O)cc(-c4ccccc4)nc23)cc1,55,·,·,
O=P(CCCCCCCCCP(=O)(c1ccccc1)c1ccccc1)(c1ccccc1)c1ccccc1,53,·,·,
COCC(C)N1C(=O)Cc2c1nc(N)c1c(N)nc(N3CCN(c4ccccc4F)CC3)c(C#N)c21 (centres undefined),97,·,·,
COc1ccc(C(=O)NCC(=O)OCc2ccc([N+](=O)[O-])cc2)cc1,-70*,12,11,
O=C(O)CCCN1C(=O)/C(=C\c2ccc(-c3nc4ccccc4s3)o2)SC1=S,-81*,16,-120*,Apaf1 act interf=>100
CCO/C=C1\SC(=S)N(c2ccc(Cl)cc2)C1=O,-109*,4,23,
O=C1OC(Nc2ccc3ncccc3c2)c2ccccc21 (centres undefined),82,·,·,
CCCCCCCCCCOC(=O)Cn1c(COc2ccccc2)[n+](C)c2ccccc21,73,·,·,
C=C[C@H]1CN2CC[C@H]1C[C@@H]2[C@@H](O)c1ccnc2ccc(OC)cc12,-3,·,·,
